Compound activity: PubChem BioAssay, several laboratories
The list is not random: actives were taken first. Their share in the collection is about 1.1%.
GRK2 aptamer HTS – human GRK2 inhibition via aptamer displacement | hit rate 0.59% among 330,000 | inhibition of aptamer binding, % at 10 µM | bead flow cytometry, FAM-aptamer displacement from GRK2 | P25098;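 active = inhibition of aptamer binding above 40%, roughly 3 SD of noise, on plates passing a quality check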;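 note: median bead fluorescence of bound FAM aptamer so fluorescent compounds give negative values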
aDG glyco act – alpha-DG glycosylation activation; activation, % at 10 µM; Pro5-aDG cells, alpha-DG glycosylation AlphaScreen (IIH6); 0% Pro5, 100% B10-LARGE cell signal; hit rate 0.22% among 360,000;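 active = activation of at least 8% versus controls, or a plate z-score of at least 8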;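 note: Pro5 are CHO cells carrying HIG-tagged alpha-DG that lacks glycosylation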
CaV13 FRET inh – Primary screen for inhibitors of IQ motif and Ca2+-dependent inactivation inhibitor domain binding in CACNA1D, Förster resonance energy transfer in living cells, …. hit rate 0.098% among 340,000. AID 743397. HEK cells, CFP/YFP FRET ICDI-IQ, plate reader, 10 min; percent FRET-ratio fall versus neutral wells. inhibition, % at 12.3 µM;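 active = mean replicate inhibition of at least 30% and at least 1% of replicates passing that level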;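 note: 0% = median of the neutral control wells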
T cell modulator – modulates CD8 T cell binding to vesicles. response (vesicle binding), % at 7 µM. 2C CD8+ T cell-vesicle binding, flow cytometry; stronger effect = lower value. hit rate 0.068% among 330,000;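 active = response, share of CD8 T cells binding vesicles, and their 90th percentile fluorescence all below set limits, cut at about 80% in these data, passing the limit was not always enough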;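 note: values below 100% mean blocked vesicle binding to the CD8+ T cells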
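Material: murine 2C transgenic CD8+ T lymphocytes / Also added: QL9-peptide-loaded Drosophila micro-vesicles bearing Ld, ICAM-1 and B7-1 / Schedule: binding step 1.5 h, 37 °C, antibody labelling 20 min, ice / Signal: flow cytometry, PE anti-B7-1 (FL2) versus Alexa647 anti-CD8 (FL8), PFA-fixed / Evaluation: percent CD8+ FL2 mean versus row control / Benchmarks: naked versus QL9-loaded vesicles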
proCasp3 act – activates human procaspase-3 | P42574 | recombinant procaspase-3 D3A, Ac-DEVD-pNA absorbance 405 nm | activation, % at 8.5 µM | hit rate 0.11% among 330,000;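 active = activation above the mean of all tested compounds plus 3 SD, cut at about 21% in these data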;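 note: 0% = DMSO alone and 100% = DMSO wells spiked with extra 5 µM PC-3 D3A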
Target sequence (P42574 whole entry D9A/D28A/D175A): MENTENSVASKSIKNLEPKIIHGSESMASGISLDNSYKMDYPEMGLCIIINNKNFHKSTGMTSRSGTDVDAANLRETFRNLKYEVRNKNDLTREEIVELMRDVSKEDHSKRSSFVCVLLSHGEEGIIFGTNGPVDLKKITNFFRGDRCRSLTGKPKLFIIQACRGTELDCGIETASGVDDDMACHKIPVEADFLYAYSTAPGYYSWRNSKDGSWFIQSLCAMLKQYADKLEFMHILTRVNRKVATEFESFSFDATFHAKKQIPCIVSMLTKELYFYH
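Test system: Procaspase-3 D3A mutant, all three cleavage aspartates alanine | Dosing: Single dose, 8.5 µM nominal compound, 0.8% DMSO | Schedule: 1 h preincubation, 2 h reaction | Technique: 405 nm absorbance of p-nitroaniline, reads at 0 and 120 min | Repeats: One well per compound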
procasp7 counter – activates human procaspase-7, counter-screen for procaspase-3 activators; P55210; recombinant procaspase-7, Ac-DEVD-pNA absorbance 405 nm; D23A/D198A/D206A triple mutant, cannot self-cleave; scale: DMSO 0, 5 µM enzyme 100; activation, % at 8.5 µM; hit rate 0.093% among 330,000; AID 463210;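 active = percent activation above the screen-wide mean plus 3 SD, cut at about 25% in these data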
Target sequence (P55210 whole entry D23A/D198A/D206A): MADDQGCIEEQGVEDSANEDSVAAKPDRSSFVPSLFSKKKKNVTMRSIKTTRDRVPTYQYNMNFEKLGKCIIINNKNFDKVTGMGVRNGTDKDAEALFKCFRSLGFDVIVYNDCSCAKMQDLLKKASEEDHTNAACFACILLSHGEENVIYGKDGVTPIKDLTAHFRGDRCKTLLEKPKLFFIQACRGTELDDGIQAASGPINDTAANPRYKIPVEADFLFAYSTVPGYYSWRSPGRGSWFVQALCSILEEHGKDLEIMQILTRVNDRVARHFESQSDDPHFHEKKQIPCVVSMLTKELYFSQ
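Assay system: Uncleavable procaspase-7 mutant enzyme; Input: 2 µM procaspase-7 mutant as dispensed; Also added: DEVD-pNA substrate; Medium: Zinc-free HEPES pH 7.4 with 300 mM NaCl, 0.01% Triton X-100; Timing: 1 h compound preincubation, 2 h substrate cleavage, 25 °C; Measured by: Epi-absorbance of released pNA at 405 nm, two timepoints.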
procasp7 triplic – activates human procaspase-7, counter-screen for procaspase-3 activators | shares compounds with proCasp3 act | recombinant procaspase-7, Ac-DEVD-pNA absorbance; asp23/198/206-to-Ala mutant, cannot self-cleave | activation, % at 8.5 µM | 210 tested, under 10 active;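 active = mean activation above a set limit taken from an earlier procaspase-7 screen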;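 note: 0% = DMSO wells and 100% = DMSO plus 5 µM procaspase-7 enzyme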
proCasp3 confirm – confirmation of human procaspase-3 activators; activation, % at 8.5 µM; hit rate 10% among 210; recombinant PC-3 D3A, Ac-DEVD-pNA absorbance 405 nm; 100% is higher-enzyme control; shares compounds with proCasp3 act; AID 488954;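 active = mean activation above a set limit carried over from the earlier primary screen, cut at about 22% in these data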
PC3 dual counter – counter-screen for dual procaspase-3/7 activators: human procaspase-3 activation; shares compounds with procasp7 counter; recombinant PC-3 D3A, Ac-DEVD-pNA absorbance 405 nm; aspartates 9, 28, 175 changed to alanine; 100% = enzyme control; activation, % at 8.5 µM; 290 tested, under 10 active; AID 493114;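 active = mean percent activation across triplicates above a set limit taken from the earlier primary procaspase-3 screen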;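 note: 0% = DMSO wells and 100% = DMSO wells with 5 µM added PC-3 D3A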
PC7 dual conf – confirmation of dual procaspase activators: human procaspase-7 activation; shares compounds with procasp7 counter; recombinant procaspase-7, Ac-DEVD-pNA absorbance 405 nm; D23A/D198A/D206A mutant that cannot self-cleave; 290 tested, under 10 active; activation, % at 8.5 µM;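 active = mean activation above a set limit carried over from the earlier primary screen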;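 note: 0% = DMSO only and 100% = DMSO with added 5 µM PC-7 enzyme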
GRK2 CP1 – human GRK2 inhibition confirmation, cherry pick 1; bead-bound GRK2, FAM-aptamer displacement, flow cytometry; hit rate 4% among 2,000; shares compounds with GRK2 aptamer HTS; aptamer displacement, % at 10 µM;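 active = aptamer displacement above 40%, near three times the noise of non-fluorescent compounds, on plates passing quality checks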;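 note: negative values mostly reflect intrinsic compound fluorescence rather than true enhancement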
FAM quench CP1 – quenches fluorescent RNA aptamer, GRK2 hit artifact; shares compounds with GRK2 aptamer HTS; Carboxyfluorescein RNA aptamer on beads, flow cytometry quenching; stronger effect = lower value; fluorescence response (% of DMSO), % at 10 µM; AID 504580; 2,000 tested, under 10 active;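 active = compounds that quench the bead-bound fluorescent RNA probe, cutting fluorescence to under half of the solvent control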;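 note: counterscreen run without GRK2 so only probe quenching by compound is measured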
aDG glyco conf – confirmation of alpha dystroglycan glycosylation activators; shares compounds with aDG glyco act; activation, % at 10 µM (by protocol); Pro5-aDG cells, alpha-DG glycosylation, IIH6 AlphaLISA; scaled to LARGE-overexpressing B10 cells as 100%; hit rate 17% among 600;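 active = activation of at least 7% in one or more replicates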;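 note: cells exposed to compound for two days before detection; 0% = DMSO-treated Pro5 cells and 100% = DMSO-treated B10-LARGE cells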
* marks the source's active call; other numbers are inactive results; i = inactive; . = no result given.

SMILES	GRK2 aptamer HTS	aDG glyco act	CaV13 FRET inh	T cell modulator	proCasp3 act	procasp7 counter	procasp7 triplic	proCasp3 confirm	others
O=C(NCc1ccccc1)c1cccc(NC(=O)c2ccco2)c1	2	1	-6	325	-3	16	.	.	GRK2 CP1=2;FAM quench CP1=93
Cc1cccc(Oc2ccc(S(=O)(=O)N3CCCCC3)cc2NC(=O)C2=COCCO2)c1	31	0	-2	371	2	-12	.	.	GRK2 CP1=-4;FAM quench CP1=97
O=c1cc(CN2CCN(S(=O)(=O)c3ccc4c(c3)OCCO4)CC2)c2ccc(O)cc2o1	0	0	-3	445	22*	24	-22	-14
CC(NC(=O)c1cc2cc([N+](=O)[O-])ccc2oc1=O)C1CCCO1 (stereo not drawn)	2	0	-6	237	22*	21	21	32*
CCOc1ccc(-c2c(C(=O)N/N=C/c3ccc(C)s3)nnn2-c2nonc2N)cc1	3	0	.	377	26*	-6	-3	-4
CCC(=O)Nc1c(S(=O)(=O)c2ccc(C)cc2)c2nc3ccccc3nc2n1C(C)c1ccccc1 (stereo not drawn)	1	0	-4	637	26*	6	-22	-14
Cc1ccc(C)c(N(CC(=O)Nc2ccc(-c3nc4ccc(C)cc4s3)cc2)S(C)(=O)=O)c1	0	4	-3	300	24*	24	17	23*
COc1ccccc1NC(=O)N(C)C[C@H]1OCc2cn(nn2)CCCC(=O)N([C@H](C)CO)C[C@@H]1C	.	.	-4	.	.	.	.	.
Cn1c2ccccc2c(=O)c2cc(C#CC3(O)CCCCC3)ccc21	1	1	20	i	41*	180*	.	.	PC3 dual counter=-30;PC7 dual conf=-36
Cc1c(C(N)=O)sc(N)c1C(=O)OC(C)C	5	1	-5	i	-9	-5	.	.
Cc1c(C(=O)C(C)C)n(C)c2ccccc12	2	1	.	235	-7	11	.	.
COc1ccc(-n2c(CCc3ccccc3)nnc2SCC(=O)NCc2ccccc2)cc1	0	0	-4	433	59*	-4	0	4
CCN(c1ccccc1)S(=O)(=O)c1ccc(C(=O)Nc2ccccn2)cc1	2	0	-5	288	14	7	.	.
CCC(=O)c1ccc(OCC(=O)c2ccc3c(c2)NC(=O)CO3)cc1	1	0	-18	329	23*	4	4	4
Cn1c2ccccc2c(=O)c2cc(C#Cc3ccsc3)ccc21	0	0	-5	508	39*	40*	.	.	PC3 dual counter=-30;PC7 dual conf=-36
CCCC(=O)N(Cc1cc(=O)[nH]c2ccccc12)c1ccccc1	1	5.6*	-10	397	74*	7	3	5	aDG glyco conf=1
Cc1ccccc1C(=O)N1CCC(C(=O)Nc2nc3ccc(F)cc3s2)CC1	2	0	-5	199	23*	3	3	7
CCc1nc2c(OCc3cc(Cl)cc(Cl)c3)cccn2c1N(C)C(=O)c1cccc(OC)c1	.	0	-7	.	.	.	.	.
CCC(C)NC(=O)CNC(=O)c1nn(-c2ccc(OC)c(Cl)c2)c(=O)c2ccccc12 (stereo not drawn)	0	0	-4	490	22*	3	3	3	GRK2 CP1=-3;FAM quench CP1=101
CCOCCCNC(=O)c1ccc(N(C)S(=O)(=O)c2ccc(OC)cc2)cc1	1	0	-10	274	22*	-3	1	5
COc1ccc(CNC(=O)C2CCN(S(=O)(=O)N3CCC(C)CC3)CC2)c(OC)c1	.	0	-4	.	.	.	.	.
O=S(=O)(N1CCCCC1)N1CCN(CC(O)COc2ccc3cc(Br)ccc3c2)CC1 (stereo not drawn)	2	5	-5	490	-6	-8	.	.
Cn1c2ccccc2c(=O)c2ccc(C#Cc3ccccn3)cc21	0	.	3	661	8	27*	.	.	PC3 dual counter=-30;PC7 dual conf=-37
CCCC(=O)Oc1ccc2c(C)cc(=O)oc2c1	0	0	-5	243	-38	2	.	.
COc1ccc2nc(Nc3nc4cc5c(cc4s3)OCO5)sc2c1	13	0	-19	518	69*	7	-20	-14
SMILES	GRK2 aptamer HTS	aDG glyco act	CaV13 FRET inh	T cell modulator	proCasp3 act	procasp7 counter	procasp7 triplic	proCasp3 confirm	others
CS(=O)(=O)N1N=C(c2ccco2)CC1c1ccco1 (stereo not drawn)	8	0	-20	322	-15	36*	.	.	PC3 dual counter=-8;PC7 dual conf=-14
Cc1ccc(S(=O)(=O)Oc2ccc(/C=C(/NC(=O)c3ccccc3)C(=O)O)cc2)cc1	5	0	-6	228	57*	0	3	4
CCOc1ccc(C(=O)Nc2cccc(C)n2)cc1	3	0	-3	329	0	-7	.	.
CCC(C)NC(=O)CSc1ccc(NC(C)=O)cc1 (stereo not drawn)	1	0	-5	359	-4	39*	.	.	PC3 dual counter=2;PC7 dual conf=7
Cc1ccc(S(=O)(=O)N2CCN(C(=O)c3cccc(-n4cccc4)c3)CC2)cc1	2	0	-6	704	-2	-10	.	.
OCCSc1nc(N2CCOCC2)nc(N2CCOCC2)n1	40	0	-2	354	8	2	.	.	GRK2 CP1=3;FAM quench CP1=97
Cc1cc2oc(=O)cc(CN3CCN(C/C=C/c4ccccc4)CC3)c2cc1O	1	0	-4	147	-8	7	.	.
